Key:
[1] = Partition coefficient (logP) (hexadecane); assay type: physicochemical; settings: hexadecane/water
[2] = Effective permeability (Pe) across a hexadecane membrane (pH 6.8); assay type: ADME
Method in brief: (§1)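 Passive permeation from donor to acceptor across a polycarbonate filter (3 µm pores, 9–10 µm thick) coated with hexadecane left after hexane evaporation. Donor held 50 µg/mL compound in buffer with 5% DMSO and 100 mM KCl; acceptor held buffer with 5% DMSO. Incubated 5 h at room temperature with light shaking. Acceptor UV absorbance read at 260–290 nm. Wells below 5 kΩ resistance discarded.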

[3] = Highest effective permeability across hexadecane membrane (pH 4-8); assay type: ADME; method in brief: as §1
[4] = Effective permeability corrected for ionization; assay type: ADME
Method in brief: (§2)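 Derived from hexadecane-membrane Pe measured across a pH range, combined with aqueous pKa. Pe is corrected for ionization to give Pul. Pul is then corrected for the unstirred water layer by the Gutknecht–Tosteson relation to give the intrinsic permeability P0.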

[5] = Intrinsic permeability of the compound; assay type: ADME; method in brief: as §2
[6] = Partition coefficient (logD6.8); assay type: physicochemical; settings: octanol/water, pH 6.8
[7] = % absorbed in human GI-tract; assay type: ADME, organism-based; settings: in vivo, read-out: % absorbed
[8] = Effective permeability measured with HDM assay; assay type: ADME; method in brief: as §1
[9] = Intrinsic permeability measured with HDM assay; assay type: ADME; method in brief: as §2

SMILES | logP [1] | Log Pe [2] | Log Pe [3] | Log Pe,max [4] | Log Po [5] | logD ([6]; read-out: logD) | Fa [7] | logD [6] | Log Pe,max [8] | Log Po [9]
COCCc1ccc(OCC(O)CNC(C)C)cc1 (configuration not stated) [METOPROLOL] | -0.4 | -4.2 cm s-1 | -4.2 cm s-1 | -3.6 | -2.8 | -0.8 |  |  |  | 
CC(CCc1ccccc1)NCC(O)c1ccc(O)c(C(N)=O)c1 (configuration not stated) [LABETALOL] |  | -4.2 cm s-1 | -3.8 cm s-1 |  |  | 0.5 | 90% |  |  | 
CC(C)(C)NC[C@H](O)COc1nsnc1N1CCOCC1 [TIMOLOL] | -1 | -4.4 cm s-1 | -4.2 cm s-1 | -3.6 | -3.2 | -0.7 | 72% |  |  | 
CN/C(=C/[N+](=O)[O-])NCCSCc1ccc(CN(C)C)o1 [RANITIDINE] |  | -4.6 cm s-1 | -4.5 cm s-1 |  |  | -1.1 | 50% |  |  | 
O=C(O)Cc1ccccc1Nc1c(Cl)cccc1Cl [DICLOFENAC] |  |  |  | -3.7 | -1.3 |  |  |  |  | 
O=C(O)c1cc(/N=N/c2ccc(S(=O)(=O)Nc3ccccn3)cc2)ccc1O [SULFASALAZINE] |  | -4.9 cm s-1 | -4.9 cm s-1 |  |  | -0.7 |  |  |  | 
CN1CCN(C2=Nc3cc(Cl)ccc3Nc3ccccc32)CC1 [CLOZAPINE] |  |  |  |  |  |  | 100% | 3 |  | 
C[C@]12CC[C@H]3[C@@H](CCC4=CC(=O)CC[C@@]43C)[C@@H]1CC[C@@H]2O [TESTOSTERONE] |  | -3.5 cm s-1 | -3.5 cm s-1 |  |  | 3.9 | 100% |  |  | 
CC(=O)[C@H]1CC[C@H]2[C@@H]3CCC4=CC(=O)CC[C@]4(C)[C@H]3CC[C@]12C [PROGESTERONE] |  | -3.8 cm s-1 | -3.8 cm s-1 |  |  | 4.3 | 91% |  |  | 
NC(=O)N1c2ccccc2C=Cc2ccccc21 [CARBAMAZEPINE] |  | -3.9 cm s-1 | -3.9 cm s-1 |  |  | 2.4 |  |  |  | 
Nc1nc2c(ncn2COCCO)c(=O)[nH]1 [ACYCLOVIR] |  | -4.8 cm s-1 | -4.8 cm s-1 |  |  | -2 |  |  |  | 
CCCCC(=O)N(Cc1ccc(-c2ccccc2-c2nnn[nH]2)cc1)[C@H](C(=O)O)C(C)C |  |  |  |  |  | -1.6 | 55% |  |  | 
C=CCc1ccccc1OCC(O)CNC(C)C (configuration not stated) [ALPRENOLOL] | 1.3 | -4 cm s-1 | -4 cm s-1 | -3.6 | -1.6 | 0.3 |  |  |  | 
N=C(N)N/N=C/c1c(Cl)cccc1Cl [GUANABENZ] | -1.6 | -5 cm s-1 | -4.4 cm s-1 | -4.9 | -4.6 | 0.9 |  |  |  | 
CC(=O)CC(c1ccccc1)c1c(O)c2ccccc2oc1=O (configuration not stated) [WARFARIN] | 1 | -3.8 cm s-1 | -3.8 cm s-1 | -3.6 | -2.3 | 0.6 |  |  |  | 
CN(Cc1cnc2nc(N)nc(N)c2n1)c1ccc(C(=O)N[C@@H](CCC(=O)O)C(=O)O)cc1 [METHOTREXATE] |  | -4.7 cm s-1 | -4.7 cm s-1 |  |  | -3 | 20% |  |  | 

SMILES | logP [1] | Log Pe [2] | Log Pe [3] | Log Pe,max [4] | Log Po [5] | logD ([6]; read-out: logD) | Fa [7] | logD [6] | Log Pe,max [8] | Log Po [9]
CN1C(C(=O)Nc2ccccn2)=C(O)c2ccccc2S1(=O)=O [PIROXICAM] |  | -4 cm s-1 | -3.3 cm s-1 |  |  | 0.3 |  |  |  | 
CC(C)Cc1ccc(C(C)C(=O)O)cc1 (configuration not stated) [IBUPROFEN] | 1.95 |  |  | -3.7 | -0.9 |  |  |  | -3.7 | -0.9
CN(C)CCCN1c2ccccc2Sc2ccc(Cl)cc21 [CHLORPROMAZINE] | 4.7 | -3.7 cm s-1 | -3.5 cm s-1 | -3.6 | 1.3 | 2.9 | 100% |  |  | 
O=C(O)c1ccccc1O [SALICYLIC ACID] | -1 |  |  | -3.4 | -3.2 |  |  |  |  | 
O=C1NC(=O)C(c2ccccc2)(c2ccccc2)N1 [PHENYTOIN] | -0.3 | -4 cm s-1 | -4 cm s-1 | -4.4 | -3.6 | 2.2 | 90% |  |  | 
CC(=O)N(O)CCCCCNC(=O)CCC(=O)N(O)CCCCCNC(=O)CCC(=O)N(O)CCCCCN [DEFEROXAMINE] |  | -5.3 cm s-1 | -5.3 cm s-1 |  |  | -3 | 2% |  |  | 
CC(C)(C)NCC(O)c1cc(O)cc(O)c1 (configuration not stated) [TERBUTALINE] |  | -4.1 cm s-1 | -4.1 cm s-1 |  |  | -2 | 70% |  |  | 
CN/C(=N/CCSCc1nc[nH]c1C)NC#N [CIMETIDINE] |  | -4 cm s-1 | -4 cm s-1 |  |  | 0.1 | 95% |  |  | 
N=C(N)NC(=O)c1nc(Cl)c(N)nc1N [AMILORIDE] |  | -4.6 cm s-1 | -4.4 cm s-1 |  |  | -2.1 | 50% |  |  | 
Cc1ccccc1N1C(=O)c2cc(S(N)(=O)=O)c(Cl)cc2NC1C (configuration not stated) [METOLAZONE] |  | -4.6 cm s-1 | -4.6 cm s-1 |  |  | 4.1 |  |  |  | 
NS(=O)(=O)c1cc2c(cc1Cl)NCNS2(=O)=O [HYDROCHLOROTHIAZIDE] |  | -4.7 cm s-1 | -4.2 cm s-1 |  |  |  | 67% |  |  | 
CC(C(=O)O)c1cccc(C(=O)c2ccccc2)c1 (configuration not stated) [KETOPROFEN] |  |  |  | -3.6 | -2.7 |  |  |  |  | 
NC(N)=Nc1nc(CSCCC(N)=NS(N)(=O)=O)cs1 [FAMOTIDINE] |  | -4.6 cm s-1 | -4.3 cm s-1 |  |  | -0.8 | 45% |  |  | 
CCN1CCCC1CNC(=O)c1cc(S(N)(=O)=O)ccc1OC (configuration not stated) [SULPIRIDE] |  | -4.6 cm s-1 | -4.6 cm s-1 |  |  |  |  |  |  | 
O=C(O)CN(CCN(CC(=O)O)Cc1ccccc1O)Cc1ccccc1O |  | -5.1 cm s-1 | -5.1 cm s-1 |  |  | -0.2 | 5% |  |  | 
CC(C)NCC(O)COc1cccc2ccccc12 (configuration not stated) [PROPRANOLOL] |  | -4.4 cm s-1 | -4 cm s-1 |  |  |  |  |  |  | 
